Laboratory results published in PubChem BioAssay.
Calls of active or inactive are those of the source.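 The calls were made as follows, unless noted: active = a full or partial loss of lipid-probe fluorescence in the fish gall bladder, intestine or both, judged by eye; inactive = no fluorescence loss, or compound toxic to the fish.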

How the values were obtained:
[1] = inhibitors of TNFa-induced NFkB p65 translocation, primary screen, imaging, HUVEC, MLSMR starter and 10KST1 sets (AID 438;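 active = inhibition above 20% together with a positive visual image hit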;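 also: compound added about 3h40 before a 20 min TNFalpha stimulation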;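 as to inhibition: signal is the nuclear over cytoplasmic p65 intensity ratio per well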); settings: HUVEC TNFa-induced p65 nuclear translocation; cell count: measured here: nuclei count (cytotoxicity indicator), at 2.08 µM; inhibition: at 2 µM, stronger effect = higher value, 0% TNFa-plus-vehicle, 100% no-TNFa wells
[2] = endothelial E-selectin expression blockers – imaging, HUVEC, immunofluorescence, MLSMR starter and 10KST1 sets, primary screen (AID 487;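 active = visually confirmed hit in the image check and inhibition above 20%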;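 as to inhibition: signal is fraction of cell area covered by stained E-selectin grains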;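 as to nuclei count: 100% = median nuclei count of all wells on the same plate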); settings: HUVEC TNFalpha-induced E-selectin immunofluorescence imaging, at 2 µM; inhibition: stronger effect = higher value; nuclei count: measured here: cell number, toxicity
[3] = Primary imaging screen for DUSP6 inhibitors that restore phospho-Erk in transfected HeLa cells, chemical complementation (AID 609;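 active = compounds giving at least 50% inhibition in the cell-based MKP-3 phosphatase rescue imaging test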;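 as to inhibition: phospho-Erk level distribution per well compared with pooled transfected vehicle control wells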); settings: HeLa MKP-3 transfected, phospho-Erk imaging KS statistic, at 10 µM, cells stimulated with TPA for 15 min
[4] = molecular target: Dual specificity protein phosphatase 6 (Homo sapiens) (UniProt Q16828); assay: as above; settings: HeLa MKP-3 transfected, phospho-Erk imaging KS statistic; at 10 µM; stronger effect = higher value; cells stimulated with TPA for 15 min
Dual specificity protein phosphatase 6 (Homo sapiens), sequence (Q16828 whole entry, looked up): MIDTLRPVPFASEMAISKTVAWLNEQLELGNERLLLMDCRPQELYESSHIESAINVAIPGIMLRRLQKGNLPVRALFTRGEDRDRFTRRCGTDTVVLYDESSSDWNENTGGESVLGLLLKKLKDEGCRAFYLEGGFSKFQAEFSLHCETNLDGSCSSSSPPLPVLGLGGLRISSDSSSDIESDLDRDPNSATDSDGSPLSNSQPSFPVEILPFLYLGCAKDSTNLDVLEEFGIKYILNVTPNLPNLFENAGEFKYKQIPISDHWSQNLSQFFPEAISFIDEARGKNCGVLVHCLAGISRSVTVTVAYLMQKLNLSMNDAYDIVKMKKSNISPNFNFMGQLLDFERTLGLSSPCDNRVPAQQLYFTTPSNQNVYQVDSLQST

[5] = molecular target: Voltage-gated potassium channel subunit beta-2 (Rattus norvegicus) (UniProt P62483); assay: inhibitors of rat Kvbeta2 reductase activity – biochemical, NADPH fluorescence, primary screen (AID 622;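 active = fluorescence slope higher than the sample average by over 3 SD, cut at about -0.22 in these data, passing the limit was not always enough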;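 also: slope of raw intensity against log time taken from 70 to 1610 s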); settings: recombinant KvBeta, 4-cyanobenzaldehyde reduction, at 10 µM, stronger effect = higher value
Voltage-gated potassium channel subunit beta-2 (Rattus norvegicus), sequence (P62483 whole entry, looked up): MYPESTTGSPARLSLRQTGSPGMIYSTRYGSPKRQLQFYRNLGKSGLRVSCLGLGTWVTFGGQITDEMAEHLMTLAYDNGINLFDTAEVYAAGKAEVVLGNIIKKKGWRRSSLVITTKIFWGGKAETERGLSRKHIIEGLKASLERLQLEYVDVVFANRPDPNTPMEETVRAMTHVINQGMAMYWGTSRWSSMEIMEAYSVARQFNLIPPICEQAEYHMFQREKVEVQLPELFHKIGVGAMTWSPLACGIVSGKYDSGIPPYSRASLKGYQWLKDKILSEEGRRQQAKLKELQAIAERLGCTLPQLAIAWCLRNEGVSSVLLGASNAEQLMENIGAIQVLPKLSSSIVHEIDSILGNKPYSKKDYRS

[6] = molecular target: Voltage-gated potassium channel subunit beta-2 (Rattus norvegicus) (UniProt P62483); assay: enhancers of rat Kvbeta2 NADPH turnover – biochemical, NADPH fluorescence, primary screen (AID 623;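 active = NADPH fluorescence slope more negative than the mean of all samples by about 3 SD, 99.7% confidence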;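 also: fluorescence intensity change per second fitted from 20 to 320 s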); settings: Recombinant KvBeta, NADPH fluorescence decrease slope, 10 min; at 10 µM; stronger effect = lower value
[7] = molecular target: Muscarinic acetylcholine receptor M4 (Homo sapiens) (UniProt P08173); assay: M4-linked GIRK flux change, two-sided – cell-based, HEK293 M4/GIRK, thallium flux, BTC-AM, M4 allosteric agonist project, primary screen (AID 625;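 active = fluorescence slope after compound addition differing from the mean of all tested samples at 99.7% confidence, mostly higher but some lower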;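 also: thallium influx through GIRK channels coupled to M4 in HEK293 cells with BTC-AM dye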); settings: at 10 µM, actives lie on both sides
Muscarinic acetylcholine receptor M4 (Homo sapiens), sequence (P08173 whole entry, looked up): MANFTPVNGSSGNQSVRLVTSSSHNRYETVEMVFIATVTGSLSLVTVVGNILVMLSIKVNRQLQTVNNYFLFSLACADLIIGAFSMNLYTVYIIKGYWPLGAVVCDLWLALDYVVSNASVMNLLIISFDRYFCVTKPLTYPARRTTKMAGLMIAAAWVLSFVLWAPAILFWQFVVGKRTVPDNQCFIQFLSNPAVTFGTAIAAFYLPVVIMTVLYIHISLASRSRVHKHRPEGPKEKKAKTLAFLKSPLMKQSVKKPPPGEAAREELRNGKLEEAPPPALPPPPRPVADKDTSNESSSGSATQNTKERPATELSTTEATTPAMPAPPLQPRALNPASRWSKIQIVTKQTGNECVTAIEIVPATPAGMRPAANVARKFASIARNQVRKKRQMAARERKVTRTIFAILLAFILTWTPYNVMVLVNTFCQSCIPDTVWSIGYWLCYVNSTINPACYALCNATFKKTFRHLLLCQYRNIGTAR
Procedure, shortened: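 Material – HEK293 cells with M4 receptor and GIRK channels · Buffer or medium – pH 7.3 thallium assay buffer · Doses – one dose, 10 µM final · Timing – cells overnight at 37 °C, BTC-AM loading 1 h, reads 2 min total · Measured by – kinetic fluorescence with BTC-AM dye · Controls – carbachol and DMSO controls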

[8] = inhibitors of larval lipid processing in zebrafish, primary screen, whole organism, PED6 fluorescence, gall bladder and intestine (AID 686); settings: Zebrafish larvae PED6 lipid processing, fluorescence scoring; screened at 20 µM (by protocol);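 also: larvae 5 to 7 days old with five fish per well; signal comes from phospholipase A2 cleavage of quenched PED6 carried via bile; overnight exposure to compound and PED6 before scoring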
Procedure, shortened: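 system = live zebrafish larvae aged 5-7 days, whole organism | probe or stimulus = ingested quenched lipid PED6 at 100 nM | doses = 20 µM single dose | timing = overnight exposure | detection = fluorescence microscopy with visual scoring of gall bladder and intestine | read-out = visual per-well fluorescence inhibition score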

[9] = loss of swimming-algae plug formation – whole organism, Chlamydomonas reinhardtii, WT vs cilia-less mutant, absorbance, 96-well, primary screen (AID 463189;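 active = inhibition at or above 50% relative to wild type and mutant plate controls; inactive = inhibition below 50%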;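 also: 0% = wild type cc124 cells in DMSO and 100% = ciliumless bld1 mutant cells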); settings: Chlamydomonas reinhardtii gravitaxis, OD600 absorbance, 2 days; at 10 µM; stronger effect = higher value
[10] = measured here: cell density z-score
[11] = measured here: nuclear c-Myc green intensity z-score
[12] = measured here: nuclear pErk red intensity z-score, stronger effect = higher value

SMILES | cell count [1] | inhibition [1] | inhibition [2] | nuclei count [2] | z-score [3, 10] | z-score [3, 11] | z-score [3, 12] | inhibition [4] | fluorescence slope [5] | NADPH fluorescence slope [6] | fluorescence slope [7] | outcome [8] | inhibition [9]
COc1ccc(N2CCN(c3oc(COc4ccc(Cl)cc4)nc3C#N)CC2)cc1 | 374 | -3.3% (inactive) | -61.3% (inactive) | 106% | 1.12 | 0.417 | 0.177 | 2.71% (inactive) | -0.46 (inactive) | -7e-05 (inactive) | 0.00414 (inactive) | inactive | -10.3% (inactive)
CCOCCn1c(SC)nc2c1c(=O)[nH]c(=O)n2C | 498 | 6.3% (inactive) | -6% (inactive) | 122% | 1.57 | -1.62 | 0.579 | 12.8% (inactive) | -0.529 (inactive) | -3.7e-05 (inactive) | 0.00609 (inactive) | inactive | 44.4% (inactive)
Cc1cc(=O)oc(C)c1C(=O)NCCc1ccccc1 | 661 | 9.3% (inactive) | -1% (inactive) | 109% | -0.903 | 1.05 | 0.63 | 5.35% (inactive) | -0.433 (inactive) | -4.2e-05 (inactive) | 0.00484 (inactive) | inactive | -7.3% (inactive)
CCCC1CC(=O)OC1(C)C(=O)CSc1n[nH]c(-c2ccccc2)n1 (centres undefined) | 686 | -3.7% (inactive) | -35.6% (inactive) | 142% | 0.882 | 0.0839 | -0.223 | -9.66% (inactive) | -0.472 (inactive) | -1.5e-05 (inactive) | 0.00594 (inactive) | active; no signal in intestine only | -3.69% (inactive)
COc1cccc(Cn2c(NCc3ccccn3)nc3c2c(=O)n(C)c(=O)n3C)c1 | 694 | -20.9% (inactive) | -199% (inactive) | 189% | 0.955 | -1.34 | -0.0315 | 17.8% (inactive) | -0.5 (inactive) | -7.9e-05 (inactive) | 0.00592 (inactive) | inactive | 4.17% (inactive)
c1ccc2c(c1)CCN(c1ncnc3c1[nH]c1ccccc13)C2 | 585 | -19.2% (inactive) | -59.1% (inactive) | 172% | 0.335 | -1.2 | 1.56 | -4.59% (inactive) | -0.388 (inactive) | -1.5e-05 (inactive) | 0.00488 (inactive) | inactive | 42.6% (inactive)
Cc1c(Cl)cccc1N1C(=O)C2ON(c3ccccc3)C(c3cccnc3)C2C1=O (centres undefined) | 542 | -6.8% (inactive) | 9.6% (inactive) | 83.2% | 0.393 | 0.964 | -1.74 | 6.04% (inactive) | -0.497 (inactive) | -1.3e-05 (inactive) | 0.00557 (inactive) | inactive | 20% (inactive)
CCc1cc(=O)oc2cc(C)c(CN3CCCCC3)c(O)c12 | 612 | -9.1% (inactive) | 31% (inactive) | 182% | -0.916 | -0.125 | 1.01 | -8.95% (inactive) | -0.464 (inactive) | -6.3e-05 (inactive) | 0.00459 (inactive) | inactive | 4.62% (inactive)
O=C(Nc1ccccc1)c1cc(N2CCOCC2)nc2ccccc12 | 667 | -1.5% (inactive) | -114% (inactive) | 149% | 1.08 | 1.33 | -0.63 | 6.51% (inactive) | -0.419 (inactive) | -6.8e-05 (inactive) | 0.00579 (inactive) | inactive | -0.488% (inactive)
Cc1cc(CC(=O)O)c(C)cc1CC(=O)O | 590 | -9.1% (inactive) | -39.7% (inactive) | 146% | -0.726 | 1.92 | 1.23 | -7.67% (inactive) | -0.445 (inactive) | -0.000138 (inactive) | 0.00496 (inactive) | inactive | -5.83% (inactive)
c1nc(NC2CCCCC2)c2[nH]cnc2n1 | 743 | -1.9% (inactive) | -76.5% (inactive) | 168% | -1.06 | 0.0486 | -0.156 | 9.91% (inactive) | -0.483 (inactive) | -6.4e-05 (inactive) | 0.00575 (inactive) | inactive | 3.23% (inactive)
CCN(CC)CCN1C(=O)C(=O)/C(=C(/O)c2ccc(OC)cc2)C1c1ccco1 (centres undefined) | 710 | -1.4% (inactive) | 4.1% (inactive) | 163% | 0.167 | 0.629 | 0.173 | -7.67% (inactive) | -0.496 (inactive) | -6.6e-05 (inactive) | 0.00632 (inactive) | inactive | 5.19% (inactive)
C=CCn1c(-c2ccc(OC)c(OC)c2)n[nH]c1=S | 515 | -3.9% (inactive) | 9.4% (inactive) | 150% | 0.455 | -1.23 | -0.521 | 5.95% (inactive) | -0.338 (inactive) | -3.6e-05 (inactive) | 0.00705 (inactive) | inactive | 30.5% (inactive)
